Broadly, the viability is a read-out of living cells in per cent, often relative to untreated cells. A word on the inhibition: it is the relative decrease from the control value, in per cent.

Unmarked numbers belong to inactive results. Records with an inconclusive call do not appear. The source made the active and inactive calls.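 The calls were made as follows, unless noted: active = inhibition over a set limit, the all-compound mean plus 3 SD, in both replicate runs; inconclusive = over that limit in just one replicate run; inactive = at or under that limit in both runs.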

24 molecules from PubChem BioAssay can be followed below.

The nature of test [1]: S. cerevisiae growth inhibition in permissive medium (OD615), pilot counter-assay for S. cerevisiae lifespan shortening project, permissive growth control (AID 705;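 active = growth inhibition above 25% in both replicates, a cutoff set 3 SD above the mean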). Particulars: OD615, 24 h, at 10 µM, active compounds read high. The procedure, abridged:
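Material: engineered DeaD yeast; compound dosing: one dose 10 µM, DMSO 0.25% final; measure: yeast growth inhibition indicated by reduced 24 h OD615; detection: OD615 turbidity read; incubation: cells pre-grown 4 h, then 24 h compound exposure, 30 °C humidified; medium: permissive synthetic complete medium with raffinose and galactose carbon sources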

Test [2] is described as follows: S. cerevisiae growth inhibition in restrictive medium, OD615, pilot screen, restrictive growth control, yeast lifespan reduction project (AID 706;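 active = growth inhibition above a set limit, 3 SD over mean compound inhibition, in both replicates, cut at about 43% in these data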;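 also: modified DeaD lifespan yeast strain shifted to restrictive glucose medium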). Particulars: OD615, 48 h, at 10 µM, active compounds read high. The procedure, abridged:
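material = engineered S. cerevisiae DeaD strain | medium = glucose-based CSMM-D restrictive medium | times = 4 h pre-incubation, 48 h exposure at 30 °C | technique = OD615 absorbance reading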

Test [3] can be described thus: doxorubicin toxicity protection in MRP-1 cells – H69AR cells, CellTiter-Glo, duplicate, MRP-1 activator project, pilot screen (AID 807;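 active = viability increase at or above a cutoff of the median across tested compounds plus 3 SD, cut at about 8.5% in these data, passing the limit was not always enough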;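 also: compound pretreatment 18-22 h then 72 h combined with doxorubicin; 0% = doxorubicin alone and 100% = vehicle without doxorubicin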). Particulars: H69AR viability with doxorubicin, CellTiter-Glo luminescence; at 10 µM; active compounds read high. A general note: ATP-based viability assays read luminescence as a measure of living cells.
The nature of test [4]: viability of HCT116 without oncogenic beta-catenin – human colon tumor cells, pilot screen (AID 823;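 active = cell viability at or below a set limit in both duplicate runs, the limit being the all-compound median minus 4 SD, cut at about 23% in these data, passing the limit was not always enough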;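 also: 0% = wells killed by 20 µM Hyamine and 100% = untreated DMSO cell wells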). Particulars: HCT116 beta-catenin knockout viability, CellTiter-Glo, 60 h; at 10 µM; active compounds read low.
A short description of test [5]: viability of PTEN-null HCT116 cells – cell-based, HCT116 clonal line, CellTiter-Glo, pilot screen (AID 824;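 active = viability at or below 27.92% in each of two runs, the all-compound median minus 4 SD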;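 also: 0% = 20 µM Hyamine control and 100% = vehicle cell control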). Particulars: HCT116 PTEN-deleted viability, 60 h, at 10 µM, active compounds read low.
Test [6] can be described thus: RAM pathway blockade in budding yeast – dse1pr::URA3 reporter, 5-FOA selection, pilot screen (AID 869).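 Also: 0% = DMSO wells with no growth and 100% = 10 µM 1-NA-PP1 with full growth; RAM network block rescues cells from 5-FOA so hits raise OD615 growth.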 Particulars: S. cerevisiae dse1pr::URA3 5-FOA growth, OD615, 2 d; at 10 µM; active compounds read high; strain carries analog-sensitive mutant Cbk1 kinase.
Test [7] can be described thus: RAM signaling pathway blockade in yeast – S. cerevisiae, Pdr1DBD-CYC8 efflux-inhibited sensitized strain, primary screen (AID 1298;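 active = RAM network inhibition above 8.4% in each of two replicates, 3 SD over the compound average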;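 also: 0% = DMSO untreated cells without growth and 100% = 10 µM 1-NA-PP1 full growth; higher means more yeast growth rescued from 5-FOA killing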). Particulars: S. cerevisiae cbk1-as DSE1-URA3 strain, 5-FOA growth OD615, 2 d; at 50 µM; active compounds read high.

With `COc1ccccc1C1CC(=O)NC(SCC(=O)Nc2ccccc2)=C1C#N` (stereo not drawn), the growth inhibition in test [1] was 4.78%; in test [2], -11.8%. Further, in test [3], the viability increase is 1.09%. Further, the viability in test [4] is 93.2%; in test [5], 88.2%. Further, in test [6], the inhibition is 3.57%. The RAM network inhibition in test [7] is 1.38%.
Regarding `CC1CCN(C(=O)CNC(=O)Cn2ccc3ccccc3c2=O)CC1`, the growth inhibition in test [1] was -9.29%; in test [2] it was -0.685%. Further, in test [3], the viability increase is -1.73%. For the same molecule, the results for the viability in test [4] and in test [5] were 98.2% and 94.1%, respectively. In addition, in test [6], the inhibition was 0.755%. Further, the RAM network inhibition in test [7] was 1.67%.
As for `Cc1ccc2cc(-c3noc(C4CCCO4)n3)c(=O)[nH]c2c1` (stereo not drawn), the values for the growth inhibition in test [1] and in test [2] were -12.5% and -7.12%, respectively. Further, the viability increase in test [3] was -0.44%. Moreover, the viability in test [4] is 108%; in test [5], 100%. For the same molecule, in test [6], the inhibition is 0.82%. Also, the RAM network inhibition in test [7] was 4.44%.
With `Cc1nn(C)c(C)c1N=Cc1c(O)ccc2ccccc12`, the growth inhibition in test [1] is -25.2%; in test [2], -28.4%. Further, in test [3], the viability increase was -1.72%. For the same molecule, the viability in test [4] is 105%; in test [5], 92.1%. For the same molecule, the inhibition in test [6] is -0.015%. In addition, the RAM network inhibition in test [7] is -0.32%.
Take `CCSc1nc2c(c(=O)n1-c1ccc(F)cc1)SCC2`: the results for the growth inhibition in test [1] and in test [2] were -7.3% and -6.39%, respectively. The viability increase in test [3] was -2.75%. For the same molecule, the viability was 89.2% in test [4] and 94.2% in test [5]. For the same molecule, in test [6], the inhibition is 1.18%. In addition, the RAM network inhibition in test [7] is -0.35%.
With `CCCCCC(C)n1[nH]c(=O)c2c(C)cc(C)nc21` (stereo not drawn), the growth inhibition was -6.7% in test [1] and 17.6% in test [2]. Besides, the viability increase in test [3] was -3.27%. In addition, the viability in test [4] was 97.6%; in test [5], 96.2%. In addition, the inhibition in test [6] is 0.47%. For the same molecule, the RAM network inhibition in test [7] was 0.57%.
With `CCCCNC(=O)c1ccc(CS(=O)(=O)c2ccc(OC)cc2)o1`, the growth inhibition in test [1] is -14.2%; in test [2], -23%. Also, the viability increase in test [3] is -0.64%. Further, the viability in test [4] is 107%; in test [5], 97.8%. For the same molecule, the inhibition in test [6] was 0.45%. Moreover, the RAM network inhibition in test [7] was 2.18%.
With `C=C(C)CSC1=C(C#N)C(c2ccccc2)CC(=O)N1` (stereo not drawn), the growth inhibition in test [1] is -13.1%; in test [2], -8.52%. Besides, the viability increase in test [3] was -2.09%. Also, the viability is 86.6% in test [4] and 84.1% in test [5]. The inhibition in test [6] was 0.55%. In addition, in test [7], the RAM network inhibition is 4.86%.
As for `CCOC(=O)c1nnn(-c2nonc2N)c1COc1ccccc1`, the growth inhibition in test [1] is -15.7%; in test [2] it was -5.9%. Also, the viability increase in test [3] was -2.43%. Also, the viability is 89.5% in test [4] and 87.4% in test [5]. The inhibition in test [6] is 0.05%. The RAM network inhibition in test [7] was 3.66%.
As to `CCOC(=O)C1CCCN(C(=O)c2ccccc2Oc2ccccc2)C1` (stereo not drawn), the growth inhibition was -6.35% in test [1] and -9.14% in test [2]. The viability increase in test [3] is -1.3%. Further, the viability was 91.1% in test [4] and 102% in test [5]. For the same molecule, the inhibition in test [6] is 0.545%. The RAM network inhibition in test [7] is 1.27%.
In the case of `Cc1ccc(N2Cc3ccccc3OC(C)C2=O)cc1` (stereo not drawn), the growth inhibition was -1.43% in test [1] and 0.105% in test [2]. For the same molecule, in test [3], the viability increase is -3.99%. Moreover, the viability in test [4] was 90.3%; in test [5], 91.3%. In addition, in test [6], the inhibition was 0.735%. In addition, the RAM network inhibition in test [7] was 1.16%.
Turning to `COc1cc2[nH]c(=O)n(CCCCCC(=O)N3CCN(c4ccccc4)CC3)c(=O)c2cc1OC`, the growth inhibition in test [1] is -20.4%; in test [2], -2.1%. Further, the viability increase in test [3] is -4.46%. For the same molecule, the results for the viability in test [4] and in test [5] were 58.5% and 52.5%, respectively. Moreover, in test [6], the inhibition was 1.25%. Besides, the RAM network inhibition in test [7] is 0.58%.
Consider `N#Cc1ccc(N2CCN(C(=O)c3cccc(F)c3)CC2)c(F)c1`, for which the growth inhibition in test [1] is 6.81%; in test [2] it was 4.18%. The viability increase in test [3] is -2.03%. The viability in test [4] is 98.4%; in test [5] it was 87.8%. Besides, in test [6], the inhibition was 2.12%. For the same molecule, the RAM network inhibition in test [7] was 0.57%.
For the molecule `COc1cccc(C(=O)NCc2cn3ccsc3n2)c1`, the figures for the growth inhibition in test [1] and in test [2] were -16.9% and 4.09%, respectively. In addition, in test [3], the viability increase is -1.05%. The values for the viability in test [4] and in test [5] were 110% and 92.4%, respectively. In addition, in test [6], the inhibition is 2.06%. Also, the RAM network inhibition in test [7] was 3.48%.
Turning to `O=C(Nc1ccccc1)N(CCCN1CCOCC1)Cc1cccs1`, the growth inhibition in test [1] was -1.32%; in test [2] it was 9.1%. The viability increase in test [3] was -3.05%. The viability in test [4] was 96.3%; in test [5], 93.9%. Besides, the inhibition in test [6] is 2.5%. Moreover, the RAM network inhibition in test [7] was 0.88%.
`Cc1cc(/C=N/n2cnnc2)c(C)n1-c1ccc(OCc2ccc(F)cc2)cc1`: the growth inhibition in test [1] is -2.2%; in test [2], 32.3%. Moreover, the viability increase in test [3] is -5.79%. Further, the results for the viability in test [4] and in test [5] were 10.2% (active) and 11.8% (active), respectively. For the same molecule, the inhibition in test [6] was 1.71%. For the same molecule, the RAM network inhibition in test [7] is 8.48%.
For the molecule `COC(=O)C(C)NC(=O)C1CCCN1S(=O)(=O)c1cc(C)c(Cl)cc1C` (stereo not drawn), the growth inhibition in test [1] was -5.19%; in test [2], -6.72%. In test [3], the viability increase is -1.54%. Moreover, the figures for the viability in test [4] and in test [5] were 93.8% and 94.9%, respectively. Besides, the inhibition in test [6] is 0.935%. Moreover, the RAM network inhibition in test [7] is 0.4%.
For `NC(=O)COc1ccc(=O)n(-c2ccccc2)n1`, the values for the growth inhibition in test [1] and in test [2] were 2.42% and 4.29%, respectively. In test [3], the viability increase is 0.84%. In addition, the values for the viability in test [4] and in test [5] were 107% and 105%, respectively. Besides, in test [6], the inhibition is 1.23%. Further, in test [7], the RAM network inhibition is 1.14%.
As for `COc1ccccc1NC(=O)CSc1nnc(-c2ccccn2)n1Cc1ccco1`, the figures for the growth inhibition in test [1] and in test [2] were -3.73% and 13.1%, respectively. In addition, in test [3], the viability increase was -3.83%. Further, the viability was 101% in test [4] and 96.8% in test [5]. In addition, the inhibition in test [6] is 1.23%. In test [7], the RAM network inhibition is 2.52%.
Turning to `CCOC(=O)N1CCN(C(=O)c2oc3ccc(S(=O)(=O)N4CCCCCC4)cc3c2C)CC1`, the figures for the growth inhibition in test [1] and in test [2] were -9.38% and -0.595%, respectively. In addition, the viability increase in test [3] is -4.29%. The figures for the viability in test [4] and in test [5] were 59.3% and 71.1%, respectively. Besides, the inhibition in test [6] was -0.805%. Moreover, the RAM network inhibition in test [7] was 1.63%.
For `Cc1ccc(-n2nnc3c(=O)n(CC(=O)NCc4ccco4)cnc32)cc1`, the growth inhibition in test [1] was -7.22%; in test [2] it was 2.02%. Moreover, the viability increase in test [3] was -4.35%. The viability was 67.6% in test [4] and 63.4% in test [5]. Also, the inhibition in test [6] is 3.36%. Also, the RAM network inhibition in test [7] is 7.68%.
Turning to `CC1(C)Cc2ccccc2-c2nc(NCCCO)n(-c3ccccc3)c(=O)c21`, the growth inhibition in test [1] was -18.3%; in test [2], -18.9%. Further, the viability increase in test [3] was -0.84%. Besides, the viability in test [4] was 97.7%; in test [5], 91.3%. The inhibition in test [6] was 1.07%. Further, in test [7], the RAM network inhibition was 5.29%.
For the molecule `CCC(C#CCN1CCCCC1)(CC)OCCC#N`, the figures for the growth inhibition in test [1] and in test [2] were -4.58% and -9.71%, respectively. Further, in test [3], the viability increase is -1.94%. Also, the viability was 102% in test [4] and 97.6% in test [5]. For the same molecule, the inhibition in test [6] was 0.79%. In addition, the RAM network inhibition in test [7] is 4.07%.
As for `CCCn1c(CNS(=O)(=O)c2ccc(C)cc2)nc2ccccc21`, the growth inhibition in test [1] is -7.5%; in test [2], 7.18%. In addition, the viability increase in test [3] was -2.43%. Also, the values for the viability in test [4] and in test [5] were 83.6% and 85.2%, respectively. Further, in test [6], the inhibition was 0.135%. Moreover, the RAM network inhibition in test [7] was 0.52%.
